# Source: ChEMBL document CHEMBL5038583, “Highly Potent and Selective Butyrylcholinesterase Inhibitors for Cognitive Improvement and Neuroprotection” (J Med Chem, 2021)
# Biological target: Cholinesterase (Equus caballus, UniProt P81908)
# Experiment: Inhibition of equine serum BChE using butyrylthiocholine iodide as substrate preincubated for 5 mins followed by substrate addition and measured after 2 mins by DTNB-reagent based Ellman's method
# Conditions: not given
# Sequence of Cholinesterase (Equus caballus, UniProt P81908) (P81908 whole entry): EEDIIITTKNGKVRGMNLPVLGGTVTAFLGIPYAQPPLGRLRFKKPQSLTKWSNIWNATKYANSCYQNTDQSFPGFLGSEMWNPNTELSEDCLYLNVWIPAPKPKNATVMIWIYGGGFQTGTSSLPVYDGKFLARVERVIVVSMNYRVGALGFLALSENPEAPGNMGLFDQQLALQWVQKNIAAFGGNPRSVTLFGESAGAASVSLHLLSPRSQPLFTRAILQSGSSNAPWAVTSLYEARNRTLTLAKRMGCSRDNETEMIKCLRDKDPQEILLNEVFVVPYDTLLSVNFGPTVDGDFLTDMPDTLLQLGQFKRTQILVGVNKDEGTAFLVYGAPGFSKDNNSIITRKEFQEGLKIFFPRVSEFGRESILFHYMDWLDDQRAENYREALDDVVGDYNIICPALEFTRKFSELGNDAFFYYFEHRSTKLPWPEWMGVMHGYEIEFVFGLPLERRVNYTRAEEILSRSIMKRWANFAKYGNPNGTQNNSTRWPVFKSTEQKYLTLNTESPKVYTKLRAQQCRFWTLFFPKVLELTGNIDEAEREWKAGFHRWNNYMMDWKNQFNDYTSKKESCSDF
row,SMILES,IC50
1,Cc1cc2nc(-c3nonc3N)n(CC(=O)Nc3cccc4ccccc34)c2cc1C,0.108 µM
2,Cc1ccc(NC(=O)Cn2c(-c3nonc3N)nc3ccccc32)cc1,10.3 µM
3,CC(=O)Nc1ccc(NC(=O)Cn2c(-c3nonc3N)nc3ccccc32)cc1,6.54 µM
4,COc1cc(NC(=O)Cn2c(-c3nonc3N)nc3ccccc32)cc(OC)c1OC,6.64 µM
5,Cc1cccc(NC(=O)Cn2c(-c3nonc3N)nc3ccccc32)c1C,0.326 µM
6,Nc1nonc1-c1nc2ccccc2n1CC(=O)Nc1cccc2ncccc12,0.92 µM
7,Nc1nonc1-c1nc2ccccc2n1CC(=O)Nc1ccnc2ccccc12,0.051 µM
8,CC(=O)c1ccc(NC(=O)Cn2c(-c3nonc3N)nc3ccccc32)cc1,2.27 µM
9,Nc1nonc1-c1nc2ccccc2n1CC(=O)Nc1ccc2ccccc2n1,0.507 µM
10,Nc1nonc1-c1nc2ccccc2n1CCC(=O)Nc1ccc2ncccc2c1,0.253 µM
11,Nc1nonc1-c1nc2ccccc2n1CC(=O)Nc1ccc2ncccc2c1,0.705 µM
12,Cc1cc2nc(-c3nonc3N)n(CC(=O)Nc3cnc4ccccc4c3)c2cc1C,28.5 µM
13,COC(=O)c1ccc(NC(=O)Cn2c(-c3nonc3N)nc3ccccc32)cc1,5.38 µM
14,Nc1nonc1-c1nc2ccccc2n1CC(=O)Nc1ccccc1,2.96 µM
15,Nc1nonc1-c1nc2ccccc2n1CC(=O)Nc1ccc2ccccc2c1,352 µM
16,Nc1nonc1-c1nc2ccccc2n1CC(=O)Nc1cccc(F)c1,1.04 µM
17,Nc1nonc1-c1nc2ccccc2n1CC(=O)Nc1cccc(F)c1F,0.27 µM
18,Nc1nonc1-c1nc2ccccc2n1CC(=O)Nc1ccc([N+](=O)[O-])cc1,0.03 µM
19,Nc1nonc1-c1nc2ccccc2n1CC(=O)Nc1cccc(Cl)c1,0.033 µM
20,Nc1nonc1-c1nc2ccccc2n1CC(=O)Nc1ccccc1F,0.124 µM
21,Nc1nonc1-c1nc2ccccc2n1CC(=O)Nc1ccc2c(c1)OCO2,2.21 µM
22,CC(=O)c1cccc(NC(=O)Cn2c(-c3nonc3N)nc3ccccc32)c1,0.191 µM
23,Cc1cccc(NC(=O)Cn2c(-c3nonc3N)nc3ccccc32)c1,0.236 µM
24,COc1cccc(NC(=O)Cn2c(-c3nonc3N)nc3ccccc32)c1,1.71 µM
25,Cc1cc2nc(-c3nonc3N)n(CC(=O)Nc3ccc4ncccc4c3)c2cc1C,11.3 µM
26,CC(=O)Nc1cccc(NC(=O)Cn2c(-c3nonc3N)nc3ccccc32)c1,1.13 µM
27,Nc1nonc1-c1nc2ccccc2n1CC(=O)Nc1cccc(Br)c1,0.083 µM
28,N#Cc1cccc(NC(=O)Cn2c(-c3nonc3N)nc3ccccc32)c1,0.051 µM
29,Nc1nonc1-c1nc2ccccc2n1CC(=O)Nc1ccccc1Cl,2.73 µM
30,COC(=O)c1cccc(NC(=O)Cn2c(-c3nonc3N)nc3ccccc32)c1,0.027 µM

# Biological target: Cholinesterase (Equus caballus) (UniProt P81908)
# Experiment: Inhibition of equine serum BChE at 10 uM using butyrylthiocholine iodide as substrate preincubated for 5 mins followed by substrate addition and measured after 2 mins by DTNB-reagent based Ellman's method relative to control
# Conditions: time 7.0 min
# Outline: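 Ellman method with equine BChE at 2.5 units/mL in pH 8.0 phosphate buffer with DTNB. Preincubation 5 min at room temperature, then butyrylthiocholine iodide (0.075 M solution) added; absorbance at 412 nm after 2 min. Ethanol sample gives 100% activity. Triplicates, at least three runs.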
# Sequence of Cholinesterase (Equus caballus) (P81908 whole entry): as above
row,SMILES,inhibition
1,COc1ccc(NC(=O)Cn2c(-c3nonc3N)nc3ccccc32)cc1,< 50%
2,O=C(Cn1c(-c2ccccc2)nc2ccccc21)Nc1ccc2ncccc2c1,< 50%
3,Nc1nonc1-c1nc2ccccc2n1CCCCC(=O)Nc1ccc2ncccc2c1,< 50%
4,Nc1nonc1-c1nc2ccccc2n1CC(=O)Nc1ccc(-c2ccccc2)cc1,< 50%
5,O=C(Cn1c(-c2ccoc2)nc2ccccc21)Nc1ccc2ncccc2c1,< 50%
6,O=C(Cn1c(-c2ccccc2[N+](=O)[O-])nc2ccccc21)Nc1ccc2ncccc2c1,< 50%
7,Nc1nonc1-c1nc2ccccc2n1CC(=O)Nc1ccc(Br)cc1,< 50%
8,Nc1nonc1-c1nc2ccccc2n1CC(=O)Nc1ccc(Cl)cc1,< 50%
9,Nc1ccc(NC(=O)Cn2c(-c3nonc3N)nc3ccccc32)cc1,< 50%
10,Nc1ccccc1-c1nc2ccccc2n1CC(=O)Nc1ccc2ncccc2c1,< 50%

# Biological target: Cholinesterase (Homo sapiens, UniProt P06276)
# Experiment: Inhibition of human serum BChE using butyrylthiocholine iodide as substrate preincubated for 20 mins followed by substrate addition and measured after 2 mins by DTNB-reagent based Ellman's method
# Conditions: not given
# Outline: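 hBChE at 0.015 units/mL with DTNB in phosphate buffer pH 8.0, preincubated 20 min at room temperature with at least six concentrations (10⁻⁴−10⁻⁹). Butyrylthiocholine iodide (0.075 M solution) added; A412 read after 2 min at 25 °C. IC50 from % activity vs log concentration; triplicates in at least three runs.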
# Sequence of Cholinesterase (Homo sapiens, UniProt P06276) (P06276 whole entry): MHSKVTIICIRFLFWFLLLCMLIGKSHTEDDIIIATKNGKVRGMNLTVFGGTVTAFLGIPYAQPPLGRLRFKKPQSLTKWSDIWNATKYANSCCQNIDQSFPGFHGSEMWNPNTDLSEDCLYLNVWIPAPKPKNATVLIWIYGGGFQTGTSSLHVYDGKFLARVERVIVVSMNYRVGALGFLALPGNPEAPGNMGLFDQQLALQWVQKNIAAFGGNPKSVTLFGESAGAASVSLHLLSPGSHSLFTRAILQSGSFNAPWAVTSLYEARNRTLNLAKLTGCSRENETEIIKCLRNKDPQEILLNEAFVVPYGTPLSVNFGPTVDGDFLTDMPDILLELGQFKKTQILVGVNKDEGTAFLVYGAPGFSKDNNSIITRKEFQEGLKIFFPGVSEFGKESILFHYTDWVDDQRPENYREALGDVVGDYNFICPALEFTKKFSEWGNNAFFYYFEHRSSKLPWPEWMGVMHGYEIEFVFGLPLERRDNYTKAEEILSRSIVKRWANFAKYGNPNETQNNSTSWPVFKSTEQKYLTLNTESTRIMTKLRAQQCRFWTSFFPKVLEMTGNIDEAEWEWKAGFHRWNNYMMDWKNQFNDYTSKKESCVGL
row,SMILES,IC50
1,Nc1nonc1-c1nc2ccccc2n1CC(=O)Nc1ccnc2ccccc12,0.212 µM
2,Nc1nonc1-c1nc2ccccc2n1CC(=O)Nc1ccc([N+](=O)[O-])cc1,0.08 µM
3,Nc1nonc1-c1nc2ccccc2n1CC(=O)Nc1cccc(Cl)c1,0.128 µM
4,Nc1nonc1-c1nc2ccccc2n1CC(=O)Nc1cccc(Br)c1,0.212 µM
5,N#Cc1cccc(NC(=O)Cn2c(-c3nonc3N)nc3ccccc32)c1,0.25 µM
6,COC(=O)c1cccc(NC(=O)Cn2c(-c3nonc3N)nc3ccccc32)c1,0.18 µM

# Test system: not listed separately
# Experiment: Toxicity in ICR mouse assessed as increase in body weight administered for 14 days and measured daily
# Conditions: in vivo, 15 mg/kg, 336 h
row,SMILES,Activity
1,COc1cc2c(cc1OC)C(=O)C(CC1CCN(Cc3ccccc3)CC1)C2 (configuration not stated) [DONEPEZIL],Toxic
